Measurements published in the array DNA melting data of Ke et al. (doi:10.1101/2024.01.08.574731).

Experiments:
[1] = folding enthalpy; higher = less favourable; fluorescence melt of hairpins on a sequencing array, two-state fit; conditions: sodium 0.088 M
Method in brief: (§1)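 To match UV melts, fitted temperatures were raised by 9.35 °C. These fits were bootstrapped two-state models that gave melting temperature and folding enthalpy, combined by inverse variance over four replicates. The input was normalised Cy3 fluorescence of library hairpins with annealed Cy3 and quencher oligos on a sequenced MiSeq flow cell, imaged in 50 mM Na-HEPES pH 8.0, 25 mM NaCl in 2.5 °C steps up to 60 °C.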

[2] = melting temperature; fluorescence melt of hairpins on a sequencing array, two-state fit, raised by 9.35 °C to match UV melts; conditions: sodium 0.088 M
Method in brief: as §1

Row | Sequence | folding enthalpy [1] [kcal/mol] | Tm [2] [°C]
1 | GTAGACGAAAGTCAATAC ((((((....)))..))) | -13.5 | 27.6
2 | GAGCTCCGAAAGGACCTC (((.(((....))).))) | -20.2 | 38.1
3 | GCATCTGGAAACAGGTGC (((.(((....))).))) | -40.5 | 52.2
4 | GCTAACGGAAACATTAGC (((((.(....).))))) | -23.1 | 32.9
5 | GGCTACGAAAGTAGGGCC ((((((....)))..))) | -15.7 | 47.1
6 | GAACACGGAAACGTGCTC ((.((((....)))).)) | -18.6 | 43
7 | GCTGCCGGAAACGACAGC ((((.((....)).)))) | -45.7 | 55.2
8 | GTGTCGGGAAACCGACGC (.(((((....))))).) | -19.8 | 60.5
9 | GCGTCGGACGC ((((...)))) | -24.1 | 51.7
10 | GCTTCGCGAAAGCGCGGC ((..(((....)))..)) | -18.8 | 39.6
11 | GATCCGGAGCCGGATC ((((((....)))))) | -60.6 | 56.3
12 | GTGGAGGAAACTCCAC ((((((....)))))) | -35.2 | 60.1
13 | GTGTCGGGAAACCAACAC ((((.((....)).)))) | -33.7 | 42.9
14 | GATCGGATACCGATC ((((((...)))))) | -36.4 | 56.6
15 | GGATTAGGAAACCAATCC (((((.(....).))))) | -34 | 34.4
16 | GGATATTCGAAAGAATCC (((..(((....)))))) | -13.6 | 26.9
17 | GTTGACGGAAACGTTAGC (.(.(((....))).).) | -7.85 | 29.9
18 | GGGCAAGGAAACTTGCTC (.(((((....))))).) | -27.9 | 52.7
19 | GTTGGCGGAAACGTCAGC (.((.((....)).)).) | -21.6 | 42.3
20 | GCGGTTCCCGC ((((...)))) | -22.1 | 67.5
21 | GACCCACGAAAGTGGTC (((.(((....)))))) | -13.3 | 51.5
22 | GGGGTGTCGAAAGACCCC (((..(((....)))))) | -30.4 | 58.7
23 | GCTGAGCGAAAGCTTTGC ((..(((....)))..)) | -19.1 | 47.9
24 | GCGGATAACCGC ((((....)))) | -19.6 | 53

Row | Sequence | folding enthalpy [1] [kcal/mol] | Tm [2] [°C]
25 | GCGGGTCCGAAAGGACGC (((..(((....)))))) | -11.3 | 52.5
26 | GGGACAGCGAAAGCTCCC (((..(((....)))))) | -19 | 46.1
27 | GTTCGAGGAAACTCGAGC (.(((((....))))).) | -21.7 | 49.8
28 | GTAATTCGAAAGAAATAC (((.(((....))).))) | -16.9 | 33
29 | GATCTTCTCGAAGATC ((((((....)))))) | -39 | 51.8
30 | GAGTGAACGAAAGTTCTC (((..(((....)))))) | -11.3 | 29.9
31 | GGCCAAGGAAACCTAGCC (((.(.(....).).))) | -27.2 | 31.3
32 | GGTTGCGAAAGCACAACC ((((((....)))..))) | -19.6 | 44.2
33 | GTTCTAGGAAACTGGAAC ((((.((....)).)))) | -28.7 | 42.2
34 | GATCCGAGCCCGGATC ((((((....)))))) | -35.6 | 55.3
35 | GTTCTCCGAAAGGAAAC (((.(((....)))))) | -16 | 35.8
36 | GAGACCGAAAGGTGCTC ((((((....))).))) | -21.4 | 46.9
37 | GCTCAGCGAAAGCCGTGC ((.(.((....)).).)) | -12.3 | 42.4
38 | GCGTTCTACGC ((((...)))) | -22.5 | 58.2
39 | GATCGCTGAGCGATC ((((((...)))))) | -31 | 69
40 | GTTTATCGAAAGATCAAC (((.(((....))).))) | -22.1 | 34.6
41 | GCGTCGTCACGC ((((....)))) | -22.4 | 51.8
42 | GCAGTCCGAAAGGAATGC (((.(((....))).))) | -38.1 | 62.1
43 | GGAACTCGAAAGAGTCC (((.(((....)))))) | -19.5 | 49.2
44 | GTCACCGAAAGGTCGAC ((((((....))).))) | -20.1 | 48.1
45 | GGTTTCGAAAGAAGAACC ((((((....)))..))) | -18.3 | 31.5
46 | GTTACTCGAAAGAGAAAC (((.(((....))).))) | -28.2 | 41.9
47 | GCCTAGCGAAAGCGACGC ((.(.((....)).).)) | -15.3 | 47.8
48 | TGGAGGAAACTCCA (((((....))))) | -17.4 | 46

Row | Sequence | folding enthalpy [1] [kcal/mol] | Tm [2] [°C]
49 | GGTGGCGGAAACACCACC (((((.(....).))))) | -42.3 | 53.8
50 | GCGGTAGCGAAAGCTCGC (((..(((....)))))) | -15.5 | 52.8
51 | GATCTAATACTAGATC ((((((....)))))) | -30.1 | 37.4
52 | GGTCGGGGAAACCCGGTC (..((((....))))..) | -14.8 | 45.5
53 | GTCATGGGAAACTGTGAC ((((..(....)..)))) | -32.9 | 39.1
54 | GTTGCACGAAAGTGAAAC (((.(((....))).))) | -31.5 | 51.8
55 | GATCGGCAGGCCGATC ((((((....)))))) | -34.9 | 66.8
56 | GCATGGCGAAAGCGGTGC (((..((....))..))) | -23.8 | 56.1
57 | GTTTGGCGAAAGCCCAAC (((.(((....))).))) | -19.1 | 39.1
58 | GCCGGGCGAAAGCCACGC ((..(((....)))..)) | -12.7 | 50
59 | GACCGCGGAAACGCGACC (..((((....))))..) | -7.67 | 28.9
60 | CGGGTCGGAAACGAACCG (((.(((....))).))) | -42.8 | 59.6
61 | GAACCGCGAAAGCGTTC (((.(((....)))))) | -14.2 | 44
62 | GCGTGGCGAAAGCTAGGC ((.(.((....)).).)) | -20.4 | 52
63 | GTCACAGGAAACTGTGAC (((((((....))))))) | -42.3 | 66.8
64 | GCAGCGACGAAAGTCTGC (((..(((....)))))) | -16.1 | 48.3
65 | CGGACGGAAACGTCTCCG ((((((....)))..))) | -11.3 | 35.7
66 | GCCGGTGGAAACGCTGGC (((.(.(....).).))) | -40.9 | 50.8
67 | GCCAATCCGAAAGGAGGC (((..(((....)))))) | -22.2 | 47
68 | GATCTGTCAGCAGATC ((((((....)))))) | -40.7 | 51.7
69 | GGTCAACGAAAGTTTACC (((.(((....))).))) | -28.8 | 42.8
70 | GAAATAGCGAAAGCTTTC (((..(((....)))))) | -11.8 | 28.6
71 | GTGTGCGAAAGCATCCAC ((((((....)))..))) | -11 | 33.9
72 | GCCTTGCGAAAGCTACGC ((.(.((....)).).)) | -10.2 | 46.3

Row | Sequence | folding enthalpy [1] [kcal/mol] | Tm [2] [°C]
73 | GACACTGGAAACAGTACC (..((((....))))..) | -13 | 24.2
74 | GATCGATCTTCGATC ((((((...)))))) | -33.6 | 52.5
75 | GTTCCCGAAAGGGTGAAC ((((((....)))..))) | -12.5 | 35.5
76 | GGTTCCCCGAAAGGGACC (((..(((....)))))) | -17.9 | 45
77 | GATCCTTACAGGATC ((((((...)))))) | -34.2 | 56
78 | GTGCCCGAAAGGGGACAC ((((((....)))..))) | -12.2 | 67
79 | GCGTTCGTACGC ((((....)))) | -22.1 | 58.3
80 | GGTGGACGAAAGTCACC (((.(((....)))))) | -25.5 | 55.3
81 | CGGCCGGAAACGGGTCCG ((((((....)))..))) | -18.6 | 50.4
82 | GCCTGCGAAAGCAGTGGC ((((((....)))..))) | -14.8 | 57.1
83 | GATCGAAGTGTCGATC ((((((....)))))) | -42.2 | 51.2
84 | GATCATGAGCATGATC ((((((....)))))) | -36.8 | 48
85 | GCTTCCGAAAGGAGCAGC ((((((....)))..))) | -15.2 | 41.7
86 | GCGTGAGGAAACTTGCGC (((..((....))..))) | -30.9 | 48.3
87 | GTACGGGGAAACTCGTGC (.(((.(....).))).) | -27.5 | 39.6
88 | GCGCATCGAAAGATCCGC (((.(((....))).))) | -28.5 | 47.8
89 | AAACCGAAAGGTTT (((((....))))) | -20.7 | 52.8
90 | GTAGTTCCGAAAGGATAC (((..(((....)))))) | -11.6 | 27.7
91 | GATCCCTTAGGGATC ((((((...)))))) | -38.3 | 66.1
92 | GCGGAGCACCGC ((((....)))) | -11.2 | 61.6
93 | GGACGTGGAAACGCGTTC (.(((.(....).))).) | -24.2 | 44.3
